Measured values published in paper PMC4065302 (Diabetes Therapy, 2014).

Tests used:
[1] = acidic pH; no reference given; cited from earlier work
[2] = Serum IAsp and IDeg pharmacokinetics; format: in vivo, human
How it was run: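 Subcutaneous abdominal dosing in T1DM subjects: insulin degludec 0.42 U/kg daily Days 1–5, insulin degludec/insulin aspart 0.6 U/kg on Day 6. Aspart was sampled predose to 12 h on Day 6. Degludec was sampled predose on Days 1–5, then to 48 h, plus 72, 96 and 120 h. Serum levels were measured by validated analyte-specific ELISAs; full analysis set n = 22.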

[3] = test system: subjects with type 1 diabetes mellitus; assay: Safety and tolerability monitoring; format: in vivo, human; conditions: 22 subjects
How it was run: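 Adults 18–65 y with T1DM on insulin ≥12 months. Regimen: insulin degludec 0.42 U/kg s.c. once daily (~8 p.m.) Days 1–5, then single insulin degludec/insulin aspart 0.6 U/kg s.c. on Day 6, with bolus insulin aspart as needed. Monitored: treatment-emergent AEs, confirmed hypoglycemia (severe per ADA, or plasma glucose <3.1 mmol/L or blood glucose <2.8 mmol/L), physical exam, vital signs, ECG, labs. Summarized descriptively.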

[4] = cited from earlier work
[5] = while IDeg steady state was being attained (Days 1-5)

Substance: Insulin glargine
- pH at which soluble [1]: 4

Substance: insulin aspart [IAsp]
- AUCIAsp,0–12h (total serum exposure of IAsp in IDegAsp) ([2]; mean, n = 22, serum, ELISA, IDegAsp 0.6 U/kg s.c. (0.18 U/kg IAsp), Day 6): 1,087 pmol h/L
- t max,IAsp ([2]; median, n = 22, serum, ELISA, IDegAsp 0.6 U/kg s.c., Day 6): 1.33 h

Substance: insulin degludec [IDeg]
- time to clinical steady state ([2]; once-daily IDeg 0.42 U/kg s.c.): 2 to 3 days
- injection site reactions ([3]; during the trial, s.c. administration): No injection site reactions
- treatment-emergent changes in clinical laboratory parameters, vital signs, physical examination or ECG ([3]; following subcutaneous administration): no significant treatment-emergent changes
- confirmed hypoglycemic episodes [3, 5]: 22 episodes
- subjects with confirmed hypoglycemic episodes [3, 5]: 13 subjects
- duration of action [4]: exceeding 42 h
- half-life ([4]; no reference given): > 24 h
